The list is not random: actives were taken first. Their share in the collection is about 4.3%.
CAL PDZ FP-1 = blocks peptide binding to human CAL PDZ domain. inhibition, % at 20 µM. actives 0.02% (n = 330,000). Q9HD26. purified CAL PDZ, TMR-peptide fluorescence polarization, 1 h;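 active = highest replicate inhibition of at least 40%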;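 also: plate controls were DMSO neutral control wells for no effect and unlabeled competitor peptide control wells for full effect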
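material = purified tagged CAL PDZ domain construct (CerCALP) | buffer or medium = sodium phosphate/NaCl buffer pH 7.4 with TCEP, IgG, Thesit | reagent = TMR-labelled reporter peptide T*-PRC34 bound in PDZ groove | incubation = 1 h room-temperature incubation prior to read | measured by = fluorescence polarization (mP) | evaluation = percent inhibition from loss of millipolarization | control set = unlabelled peptide and DMSO controls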
DYRK1A inh = blocks rat Dyrk1A kinase activity; Q63470; ADP-Glo luminescence, NFATc1 peptide; inhibition, % at 12.5 µM; actives 0.43% (n = 310,000); in the data active = inhibition above about 50%;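 also: plate controls were vehicle with enzyme for no effect and no enzyme for full effect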
ALR inh = blocks human ALR sulfhydryl oxidase activity | P55789 | purified ALR, DTT oxidation, H2O2 HRP-luminol luminescence | inhibition, % (no concentration beside the values) | actives 3.8% (n = 290,000) | AID 485317;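 active = mean replicate inhibition above about 79%, with every replicate also reaching it, limit read from the data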
Target sequence (P55789 whole entry, looked up): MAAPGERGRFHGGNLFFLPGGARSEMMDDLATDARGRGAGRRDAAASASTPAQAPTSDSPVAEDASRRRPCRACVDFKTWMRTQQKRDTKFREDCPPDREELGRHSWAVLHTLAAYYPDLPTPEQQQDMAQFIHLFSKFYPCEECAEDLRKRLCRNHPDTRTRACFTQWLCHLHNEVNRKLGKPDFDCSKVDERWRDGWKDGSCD
CAL PDZ FP-2 = inhibitors of human CAL PDZ peptide binding; Q9HD26; purified CAL PDZ, TMR-peptide fluorescence polarization, 1 h; inhibition, % at 24.9 µM; actives 0.92% (n = 300,000);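 active = mean inhibition of at least 30% with at least half of replicates also reaching 30%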;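 also: 0% = DMSO neutral control and 100% = excess unlabeled competitor peptide PRC23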
Rtt109 Vps75 = inhibitors of Candida albicans Rtt109/Vps75 histone acetyltransferase | Q5AAJ8 | purified Rtt109/Vps75, ThioGlo CoA-SH fluorescence, 4 h | inhibition, % at 34.9 µM | actives 0.16% (n = 330,000) | AID 540336;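 active = inhibition of at least 50% in every replicate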
Target sequence (Q5AAJ8 whole entry, looked up): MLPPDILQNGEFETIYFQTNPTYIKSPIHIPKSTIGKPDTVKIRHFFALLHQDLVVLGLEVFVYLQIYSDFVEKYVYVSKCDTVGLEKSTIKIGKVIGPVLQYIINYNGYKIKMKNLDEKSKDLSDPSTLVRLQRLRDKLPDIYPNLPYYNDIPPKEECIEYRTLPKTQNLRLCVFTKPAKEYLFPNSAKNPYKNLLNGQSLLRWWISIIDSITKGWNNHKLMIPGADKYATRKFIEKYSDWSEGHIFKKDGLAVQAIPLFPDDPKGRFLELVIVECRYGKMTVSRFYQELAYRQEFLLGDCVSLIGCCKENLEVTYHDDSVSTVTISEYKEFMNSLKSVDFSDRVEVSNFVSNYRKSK
The depositor's hits bear a star; ? = inconclusive; . = no result given.

SMILES	CAL PDZ FP-1	DYRK1A inh	ALR inh	CAL PDZ FP-2	Rtt109 Vps75
Cc1ccccc1CSCC(=O)NC1CCCC1	-1	7	.	-2	-3
O=S(=O)(c1cccc(-c2n[nH]c(=S)o2)c1)N1CCOCC1	-1	3	50	98*	0
O=C(CSc1ccccc1)N1CCCC(N2CCN(c3ccccc3)CC2)C1 (stereo not drawn)	-1	-2	99*	4	2
Cc1cc(C)cc(C(=O)Nc2nnc(SCC(=O)NCC3CCCO3)s2)c1 (stereo not drawn)	-3	-2	-3	-2	9
Cc1ccc(S(=O)(=O)N(C)/C(=N/S(=O)(=O)c2ccccc2)c2ccccc2)cc1	1	2	99*	.	8
COc1ccc(NC(=O)CN(C)CC(=O)Nc2ccc(Cl)c(S(=O)(=O)N(C)C)c2)cc1	-1	.	-15	40*	-4
CC(C)/C=C(/C(=O)c1ccc(Cl)cc1Cl)n1cncn1	0	-4	97*	0	-2
CNC(=O)NC(=O)Cn1nc2n(c1=O)-c1ccccc1SC2	0	0	-13	53*	2
Cc1ccc2nccc(C(=O)N3CCCC(Nc4ccc(C)c(C)c4)C3)c2c1 (stereo not drawn)	-1	4	99*	-2	-39
Cc1noc(C)c1C(=O)OCC(=O)Nc1ccc(S(N)(=O)=O)cc1	1	.	0	-8	-7
COc1ccc(OC)c(NC(=O)NCCN2CCN(c3ccccc3)CC2)c1	-2	-6	?	-2	0
CCOc1ccc2nc(COC(=O)c3cccc([N+](=O)[O-])c3)c(C(C)=O)[n+]([O-])c2c1	.	.	-23	.	.
Cc1ccc(O)c(NC(=O)C2CCCN2C(=O)OCc2ccccc2)c1 (stereo not drawn)	-1	4	87*	-4	-6
Cc1ccc(C(=O)C(C)OC(=O)CN2C(=O)NC3(CCCC3)C2=O)cc1 (stereo not drawn)	-1	-6	-12	-4	5
Cc1nn(C)c(C)c1S(=O)(=O)N1CCC(CO)(CC2CCCCO2)CC1 (stereo not drawn)	.	9	-5	-2	-3
Cc1ccc(CNC(=O)C2CCCN(c3nc4ccsc4c(=O)s3)C2)cc1 (stereo not drawn)	-2	-8	3	0	-2
Cc1cn(CCC(=O)Nc2ccc(N3CCOCC3)cc2)c2ccccc12	1	.	82*	-5	4
O=C(C1CCC(Cn2c(=S)[nH]c3ccccc3c2=O)CC1)N1CCN(c2ccccc2)CC1 (stereo not drawn)	-1	4	.	-1	-5
COc1ccc(/C(C)=N/NC(=O)c2cc(-c3cccnc3)nc3ccccc23)cc1	-3	-2	-30	-1	.
COC(=O)c1c(C)cc(O)c(C=O)c1O	1	6	0	3	3
Cc1c(NC(=O)OCCNC(=O)Nc2ccccc2)sc(=S)n1C	-1	-1	98*	-1	5
Cc1cccc(CC(=O)c2c[nH]c3ccccc23)c1	-1	.	-3	-6	-3
CC(=O)NCc1ccc(C(=O)CSc2nnc(C3CC3)n2C2CC2)cc1	1	.	78*	-3	5
COc1ccc(CSc2nc3ccccc3[nH]2)cc1	-4	2	-8	-3	0
Cc1ccc(C)c(OCCC(=O)OCC(=O)Nc2ccc(N3CCOCC3)cc2)c1	-2	14	19	-1	5
SMILES	CAL PDZ FP-1	DYRK1A inh	ALR inh	CAL PDZ FP-2	Rtt109 Vps75
CN(C)S(=O)(=O)c1ccc(C(=O)N2CCN(S(=O)(=O)c3ccc4c(c3)OCCO4)CC2)cc1	-2	0	.	0	-12
Cc1ccc(S(=O)(=O)N/N=C/c2cc([N+](=O)[O-])ccc2O)cc1[N+](=O)[O-]	-2	-4	28	0	-1
Cc1nc(CC(C)C)cc(C(=O)N2CCCC(Nc3ccc(C)c(C)c3)C2)n1 (stereo not drawn)	-2	-5	?	0	2
O=C1CN(C(=O)COC(=O)C23CC4CC(CC(O)(C4)C2)C3)c2ccccc2N1	0	1	-8	39*	3
Cc1c(NS(=O)(=O)c2ccccc2)cc(Cl)c(O)c1C	-1	10	99*	6	-4
CSCc1ccc(C(=O)NCc2ccc(C)cc2)cc1	-1	-4	8	-1	2
COc1cc(C(c2nnnn2C(C)(C)C)N2CCN(c3nc4ccccc4s3)CC2)ccc1O (stereo not drawn)	-2	1	6	-6	66*
COc1ccc(CC(=O)N/N=C(\C)CC(=O)Nc2ccc3c(c2)OCCO3)cc1OC	-3	-2	13	44*	8
CN(Cc1ccccc1Cl)C(=O)C1CCC(=O)N(C2CCCCCC2)C1 (stereo not drawn)	-3	-5	.	0	-5
O=C(OC1CCOC1=O)c1ccc(Cl)c(S(=O)(=O)N2CCOCC2)c1 (stereo not drawn)	-1	0	2	.	-2
COc1ccc(CN(C)CCCn2cnc(C(=O)Nc3ccc(C)c(C)c3)n2)cc1OC	1	.	.	-5	-10
COc1ccc(C(=O)CSc2nnc3n2CCCN3C(=O)Nc2ccccc2)cc1	.	.	-1	.	.
COc1cccc(C(=O)NCCS(=O)(=O)NCc2ccc(Cl)cc2)c1	-3	10	-1	7	9
NC(=O)c1ccc(NC(=O)CSC2=Nc3ccccc3C3CC=NN23)cc1 (stereo not drawn)	-2	8	99*	2	-3
COc1ccc(C(=O)NCc2nnc(SCC(=O)NCc3ccco3)o2)cc1	-1	-4	-4	88*	-1
CC1=C(C)CC2(SC1)C(=O)N(c1ccccc1)N=C2N (stereo not drawn)	-2	-4	94*	-5	0
CCOc1cc(/C=C2\SC(=S)N(Nc3ccccc3)C2=O)ccc1O	-1	27	81*	-5	-8
CC(=O)c1cccc(NS(=O)(=O)c2ccc(NC(=O)N3CCCCC3)cc2)c1	-1	-6	-8	121*	2
CCC(C(=O)OCn1nnc2ccccc2c1=O)c1ccccc1 (stereo not drawn)	-1	0	-11	54*	.
Cc1cnc(NC(=O)CCc2ccccc2)s1	0	0	0	1	-1
COc1cc(C)nc(Oc2ccc(/C=N/O)cc2)n1	0	2	98*	-1	-14
Cc1cccc(-c2c3c(=O)n(C)c(=O)n(C)c3cn2C(C)C)c1	-1	1	3	2	7
CC(=O)Nc1ccc(S(=O)(=O)NNc2ccc([N+](=O)[O-])cc2)cc1	0	.	98*	4	0
S=C1NC(c2ccccc2)N2C(=S)NC(c3ccccc3)N12 (stereo not drawn)	-1	2	98*	2	4
CCN(CC)S(=O)(=O)c1ccc(C(=O)Nc2ccc(Cc3ccncc3)cc2)cc1	-3	-2	.	-5	20
CC(=O)Nc1ccc(NC(=O)CSc2cn(CC(=O)N3CCOCC3)c3ccccc23)cc1	-2	.	99*	-1	8
Cn1c(=O)c(Oc2cc(Cl)cc(Cl)c2)nc2ccccc21	-1	3	98*	.	-2
COc1ccc(N2CCN(S(=O)(=O)c3c(C(=O)N4CCOCC4)c(C)n(C)c3C)CC2)cc1	-3	-4	43	1	2
CCOC(=O)Cc1nnc(Nc2cc(C)ccc2C)c2ccccc12	-3	-5	-10	-8	.
Fc1ccc(-n2c(-c3ccc4c(c3)OCO4)n[nH]c2=S)cc1Cl	-1	-2	96*	2	3
